Consider 97 compounds from ChEMBL document CHEMBL4513216, “Probing the Open Global Health Chemical Diversity Library for Multistage-Active Starting Points for Next-Generation Antimalarials” (ACS Infect Dis, 2020).

SMILES strings stand for the structures.

The data set in a line: Toxicity liver stage against HepG2, at 10uM. Conditions: human, HepG2-A16-CD81EGFP cells; read-out: INHIBITION
Type of data set: cell-based. Details: test concentration 10 uM, cell line HepG2-A16-CD81EGFP. A digest of the protocol: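 Uninfected HepG2-A16-CD81EGFP cells, 3 × 10^3 per well, 1536-well, plated on prespotted compound at 10 μM final, parasite-free screening media added to match infected plates; puromycin 10 μM positive, DMSO 0.5% negative; run in parallel with 48 h PbLuc assay at 37 °C, 5% CO2; viability by CellTiter-Glo luminescence, normalized to controls.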
As for `CCn1ccnc1CN1CCCC(CO)(Cc2cccc(OC)c2)C1` (configuration not stated), the cytotoxicity at 10 µM was 3.25%.
The value for `O=c1[nH]cnc2[nH]c(N3CCCCC3)nc12` was 3.03%.
On to `F[C@@H]1CN(Cc2ccccc2)C[C@@H]1OCc1nc2cnccc2[nH]1`, for which the cytotoxicity at 10 µM is -0.966%.
With `c1ccc(O[C@H]2COCCN(Cc3cccc4c3OCO4)C2)cc1`, the cytotoxicity at 10 µM was determined as 3.53%.
As for `Cc1n[nH]c2c1C(c1ccc(F)cc1)SCC(=O)N2` (configuration not stated), the figure is 2.06%.
The value for `O=C(Cn1ccc2ccccc21)NC[C@@H]1CCCN2CCCC[C@H]12` was -4.16%; that for `COCC(=O)N1CCC(c2ccc(OC)cc2)C1` (configuration not stated) was 1.81%.
As for `Cn1cc(CN2CCc3c(c(COCC#N)nn3C)C2)cn1`, the figure is -2.45%; as for `CN(C)Cc1nn(C)c2c1CN(C(=O)c1cccc(C#N)c1)C2`, 7.38%; as for `O=C(c1ccnnc1)N1C[C@H]2CCC[C@@H](OCc3cccnc3)[C@@H]2C1`, 5.19%.
Consider `O=C(C1CCOCC1)N1CCO[C@@H]2[C@@H](OCc3ccncc3)CC[C@@H]21`, for which the cytotoxicity at 10 µM is 8.5%.
The value for `COCC1COCCC12CCN(C(=O)CC1Cc3ccccc3C1)CC2` (configuration not stated) was 4.03%; that for `COCC1CN(C(=O)C2=CCCC2)Cc2cnn(CC3CC3)c21` (configuration not stated) was 9.61%; that for `CC(C)CCNC(=O)c1c(-n2cnnn2)sc2c1CCCC2` was 8.79%.
`CNC(=O)[C@H]1C[C@@H]2CN(S(=O)(=O)c3ccccc3)C[C@@H]2N1C(C)=O`: the cytotoxicity at 10 µM was -10.4%.
The value for `Cc1ccc2c(cnn2CCC(=O)NCc2csc(C)n2)c1` was 1.14%.
Regarding `CCn1nc(C)c(C(=O)Nc2ccc3c(c2)C(C)(C)C(=O)N3C)c1C`, the cytotoxicity at 10 µM was determined as 6.42%.
In the case of `CCOc1ccccc1Nc1nc2c(C)nn(C)c2c(=O)n1C`, the cytotoxicity at 10 µM is -7.53%.
The value for `O=C(NCCc1cc2nc(-c3ccncc3)ccn2n1)C1CC1` was 5.82%.
On to `CN1CCC(Cc2cccc(-c3cc(F)ccc3C(=O)O)n2)CC1`, for which the cytotoxicity at 10 µM is -3.22%.
On to `CC(C)N1CCC(Cc2cc(-c3cccc(C(=O)O)c3)ncn2)CC1`, for which the cytotoxicity at 10 µM was -8.99%.
As for `CC(C)C(=O)N1CCC(Cc2nccnc2Nc2ccccn2)CC1`, the cytotoxicity at 10 µM was -7.08%.
The value for `Cc1c[nH]nc1C1CCCN(C(=O)c2c(C)noc2C)C1` (configuration not stated) was -3.53%; that for `Cn1ccc(C(=O)N2CCC(Cc3cccc4ncccc34)C2)n1` (configuration not stated) was -4.83%.
Turning to `Cc1cc(Br)cnc1N(C)CC1CCOC1` (configuration not stated), the cytotoxicity at 10 µM came out at 4.99%.
The value for `Cc1csc(N2CCCN(C(=O)c3nccnc3N)CC2)n1` was -2.42%.
With `CC(C)N(CC(C)(C)O)C(=O)NC1CC1`, the cytotoxicity at 10 µM was 5.73%.
As for `CCCC(=O)NC1CCCN(C(=O)c2ccc(C)nc2)C1` (configuration not stated), the figure is 17.5%; as for `COC(=O)c1sc2cccc(F)c2c1CNC(=O)C1CCOC1` (configuration not stated), 8.97%.
`CN1CCC(CCNC(=O)N2CCN(Cc3ccon3)CC2)CC1`: the cytotoxicity at 10 µM was -6.49%.
The value for `Cc1n[nH]c(C2CN(CC(=O)NCCC3=CCCCC3)CCO2)n1` (configuration not stated) was 12.9%.
The value for `CCSc1ccc(C(=O)N2CCCC2C(=O)N2CCOCC2)cn1` (configuration not stated) was -6.98%; that for `CC(C)(C)c1cc(NC(=O)CN2CCCC(Cn3cncn3)C2)on1` (configuration not stated) was 3.69%.
In the case of `CN(CCCc1n[nH]c(N)c1C#N)C(=O)NC1CC1`, the cytotoxicity at 10 µM stood at 5.85%.
As for `CC(NC(=O)N1CCN(c2ncccn2)CC1)c1ccc(C#N)cc1` (configuration not stated), the figure is -2.81%; as for `CC(C)C(O)CCNC(=O)Nc1cc(F)ccc1-n1cccn1` (configuration not stated), -3.86%; as for `Cc1[nH]c2ccccc2c1CCNC(=O)N1CCC2(C1)OCCO2`, 1.12%.
On to `Cc1noc(CN2CCN(CC(C)O)CC2)n1` (configuration not stated), for which the cytotoxicity at 10 µM is -10%.
As for `CC(CNC(=O)c1cccnc1Oc1cccnc1)N(C)C` (configuration not stated), the figure is -14%.
As for `Cc1ccc(-c2nc(CN3CCOC(Cn4cccn4)C3)cs2)o1` (configuration not stated), the figure is -8.86%; as for `CN(Cc1cccs1)C(=O)CN1CCCC1Cn1cncn1` (configuration not stated), -15.6%; as for `NC(=O)C1CCN(C(=O)Cn2nc(-c3ccccc3)oc2=O)C1` (configuration not stated), -13%.
As for `CC(C)C1CN(C(=O)c2nccnc2N)CCS1` (configuration not stated), the figure is -8.54%.
Take `Cc1nn(C)c(N2CCOCC2)c1CNC(C)c1cccnc1` (configuration not stated): the cytotoxicity at 10 µM was -13.6%.
As for `CN(C)CCO[C@H]1CN(C(=O)c2ccc(C#N)cc2)[C@@H]2COC[C@H]12`, the figure is 0.929%.
Regarding `CNCC(=O)Nc1cccc(-c2cnc(NCCO)nc2)c1`, the cytotoxicity at 10 µM was -6.94%.
The value for `C[C@H]1CCCCN1CCCNc1nccc(-c2c[nH][nH]c2=O)n1` was -6.91%; that for `O=C1CN(CC2CC2)Cc2nc(NCCc3ccccn3)sc21` was -12.3%.
Turning to `O=C(Nc1ccc(-c2cnc(NCCO)nc2)cc1)[C@@H]1CCCCN1`, the cytotoxicity at 10 µM was -5.08%.
The value for `CSCc1noc(CN2CC3(CCCC3)CC2=O)n1` was 4.29%.
As to `O=c1[nH]c(-c2cccnc2)nc2c1CCN(S(=O)(=O)N1CCCC1)C2`, the cytotoxicity at 10 µM is 0.384%.
As for `Cc1ccc(CSc2nc(N)cc(NCCS(=O)(=O)N(C)C)n2)cc1`, the figure is 0.479%.
For the compound `CC(c1ccc(-c2cnc(N)nc2)cc1)N1CCOCC1` (configuration not stated), the cytotoxicity at 10 µM was 1.97%.
Consider `O=C(c1scc2c1OCCO2)N1CCC(Cc2cccc(CO)c2)C1` (configuration not stated), for which the cytotoxicity at 10 µM was 6.01%.
The value for `CCC(=O)c1ccc(OCC(=O)NC(C)c2ncnn2CC)cc1` (configuration not stated) was 1.9%; that for `Nc1cc(N2CCCC(COc3ccc(F)cc3)C2)ncn1` (configuration not stated) was -0.106%.
With `COc1ccc(Cl)cc1S(=O)(=O)N(C)CC(N)=O`, the cytotoxicity at 10 µM was found to be 7.82%.
As for `CC1CCN(S(=O)(=O)NCC2CCOc3ccccc3C2)CC1` (configuration not stated), the figure is -1.25%; as for `COCCN(C)C[C@@H]1CN(C(=O)c2cccc(C(F)(F)F)c2)C[C@@H]1CO`, -17.5%; as for `COCCn1ccnc1C1CCCN(C(=O)CSCC2CC2)C1` (configuration not stated), -14.6%.
As for `N#Cc1c(SCCN2CCCCC2)sc2c(O)cc(O)nc12`, the figure is -13.1%; as for `CCn1cnnc1C1CCN(C(=O)c2cc(OC)ccc2OC)CC1`, -4.2%.
As to `CNC(=O)COc1ccc(CNc2cncc(-n3cccn3)n2)cc1`, the cytotoxicity at 10 µM was -0.906%.
The value for `CN(Cc1ccsc1)C(=O)c1cccc(S(=O)(=O)NCC2CCCO2)c1` (configuration not stated) was -13.8%.
On to `CC(C)c1cc(NC(=O)CN2CCCC2Cn2cncn2)on1` (configuration not stated), for which the cytotoxicity at 10 µM was -4.05%.
For `CN(Cc1cccc(F)c1)Cc1nc2c(cnn2C)c(=O)[nH]1`, the cytotoxicity at 10 µM was -2.8%.
As for `CCOc1ccnc(N2CCN(C(=O)c3ccoc3)CC2)n1`, the figure is -6.1%; as for `COc1c(C2CCCN2CC(=O)Nc2cc(C)nn2C)c(C)nn1C` (configuration not stated), 3.72%; as for `O=C(N1CCCC(n2cncn2)C1)C1(c2cccc(F)c2)CC1` (configuration not stated), -2.91%.
As for `COc1cccc2cc(CNC(=O)N3CCS(=O)(=O)CC3)oc12`, the figure is -19.3%.
As for `O=C(COc1ccccc1)NCCNC(=O)c1scnc1Cl`, the figure is -4.83%; as for `Cc1ccccc1CCNC(=O)CN1CCCC(Cn2cncn2)C1` (configuration not stated), -5.04%; as for `Cc1cc(CN(C)C(=O)c2ccc(F)c(C(F)(F)F)c2)no1`, -10%.
Turning to `CC(C)C(C)NC(=O)c1cc(Br)c2c(c1)OCCO2` (configuration not stated), the cytotoxicity at 10 µM is -9.89%.
The value for `Cc1ccccc1OCCN1CCCC(c2cc(C(N)=O)[nH]n2)C1` (configuration not stated) was -14.3%; that for `Cc1nc(C2CCCN(C(=O)c3cc(Cl)c4c(c3)OCO4)C2)no1` (configuration not stated) was -2.09%.
As for `Cc1cnn(CC2CCCCN2C(=O)c2csc(C)n2)c1` (configuration not stated), the figure is -1.16%; as for `CCn1cnnc1CNC(=O)N1CCC(OCc2ccccc2)CC1`, -5.26%.
As for `CCn1cnnc1CNC(=O)N1CCN(CCc2ccccc2)CC1`, the figure is -8.14%; as for `CCC1CN(CC(=O)Nc2cc(C)nn2C)CCO1` (configuration not stated), 1.14%.
Turning to `CCOc1ccc(CC(CNC(=O)c2sccc2C)C(N)=O)cc1` (configuration not stated), the cytotoxicity at 10 µM was -4.18%.
The value for `COc1ccccc1CCNC(=O)N1CCCC(c2nncn2C)C1` (configuration not stated) was -25.4%; that for `CC(C(=O)N1CCC(Nc2cccnn2)CC1)n1ccnc1` (configuration not stated) was -9.44%; that for `O=C(C1CCOCC1)N1C[C@H]2CCC[C@@]2(COc2cccnc2)C1` was -1.18%.
The value for `O=C(c1ccccn1)N1CCC2(CC1)COC(COCC1CC1)C2` (configuration not stated) was 5.14%.
As for `COCc1nn(C(C)C)c2c1CCN(Cc1cccs1)C2`, the figure is -9.55%; as for `CN1CC(=O)N(c2cccc(F)c2)CC12CCN(Cc1ccsc1)C2` (configuration not stated), 4.93%.
Regarding `CC(C)CS(=O)(=O)N1CCC2(CN(c3ccsc3)C(=O)CN2C)C1` (configuration not stated), the cytotoxicity at 10 µM was 6.88%.
Take `Cc1cccc(CN2CCc3nnc(Cn4cccc4)n3CC2)n1`: the cytotoxicity at 10 µM was found to be 1.7%.
Take `Cc1occc1C(=O)N1CCCC2(CCN(CCN3CCCC3)C2=O)C1` (configuration not stated): the cytotoxicity at 10 µM was -9.18%.
Turning to `CN(C)C[C@]12COC[C@H]1CN(C(=O)Cc1ccc3c(c1)OCO3)C2`, the cytotoxicity at 10 µM is -9.94%.
As for `c1ccc(CN2CCc3c(COCC4CC4)cncc3C2)nc1`, the figure is 2.41%; as for `Cn1ccnc1CN1CCC2(CC1)Cc1ccccc1CNC2=O`, -1.6%.
The value for `CN(C)c1ncc2c(n1)C1(CCN(Cc3ccccc3F)C1)COC2` (configuration not stated) was 10.6%; that for `O=C([C@@H]1CCO[C@@H]2CCN(Cc3cccs3)C[C@H]21)N1CCCCO1` was 5.77%.
The value for `Cc1ccc2c(n1)N(C)CCN(C(=O)NC(C)C)C2` was -3.38%; that for `CCCn1nccc1NC(=O)CN1CCc2cnc(CC)nc2C1` was 2.31%.
